Data set [1] can be described thus: Kinetic solubility of the compound in phosphate buffer at pH 6.5 after 30 mins by nephelometry. The class given is physicochemical. The note with it: read-out: Kinetic_solubility. In short, it runs like this: (§1)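 Kinetic aqueous solubility determined by nephelometry.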
Data set [2] is described as follows: Kinetic solubility of the compound in HCL buffer at pH 2 after 30 mins by nephelometry. The class given is physicochemical. The note with it: read-out: Kinetic_solubility. In short, it runs like this:
as §1

Data set [3] is described as follows: Plasma concentration in Swiss mouse at […], iv via bolus administration measured up to 30 mins. The data set is classed as ADME, organism-based.
Data set [4] can be described thus: Plasma concentration in Swiss mouse at […], po via gavage administration measured up to 30 mins. The class given is ADME, organism-based. The note with it: in vivo, 0.5 h.
Data set [5] is described as follows: Plasma concentration in Swiss mouse at 30 mg/kg, po via gavage administration measured at 60 to 120 mins. The class given is ADME, organism-based. The note with it: in vivo. Summed up: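 Non-fasted male Swiss outbred mice (24–33 g) with free access to food and water, two mice per dose. Dosed by bolus tail-vein IV injection or oral gavage. Blood taken up to 24 h by submandibular bleed or terminal cardiac puncture into tubes with heparin and a stabilization cocktail, at most two samples per mouse. Plasma stored at -20 °C until analysis.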

The nature of data set [6]: Apparent permeability across apical to basolateral side in human Caco2 cells assessed as mass balance. The data set is classed as ADME, cell-based. The note with it: Caco-2, read-out: permeability.
The nature of data set [7]: Apparent permeability across basolateral to apical side in human Caco2 cells assessed as mass balance. The data set is classed as ADME, cell-based. The note with it: Caco-2, read-out: permeability.
The nature of data set [8]: Apparent permeability across apical to basolateral side in human Caco2 cells. The class given is ADME, cell-based. The note with it: Caco-2. Background: Caco-2 cells form a polarised layer with tight junctions and transporters.

Converted amounts (≈) assume the structure as drawn.

For `CSc1nncc(-c2cnnc(SC)n2)n1`, the solubility kinetic at 0.5 h in data set [1] lay within 3.1 to 6.3 µg/mL (≈ 12.3 to 25 µM); in data set [2], 6.3 to 12.5 µg/mL (≈ 25 to 49.5 µM).

Regarding `CCCSc1nncc(-c2cnnc(SCCC)n2)n1`, the solubility kinetic at 0.5 h in data set [1] and in data set [2] was 3.1 to 6.3 µg/mL (≈ 10.1 to 20.4 µM) each time.

For the molecule `CSc1nncc(-c2cnnc(OCCN(C)C)n2)n1`, the solubility kinetic at 0.5 h in data set [1] was in the range of 50 to 100 µg/mL (≈ 170 to 341 µM); in data set [2] it was 25 to 50 µg/mL (≈ 85.2 to 170 µM).

On to `CSc1nncc(-c2cnnc(SCCN(C)C)n2)n1`, for which the solubility kinetic at 0.5 h in data set [1] and in data set [2] was 6.3 to 12.5 µg/mL (≈ 20.4 to 40.4 µM) in each case. This molecule yielded a concentration at 0.5 h in data set [3] greater than 20 nM. In addition, the Drug uptake result in data set [4] is recorded as “Not Active”; in data set [5], “Active”. The recovery in data set [6] is 85%; in data set [7] it was 90%. Moreover, in data set [8], the Papp A→B – broadly, the apparent permeability from the apical to the basolateral side of a cell layer – came to 49 ×10⁻⁶ cm/s.

`COc1nncc(-c2cnnc(OC)n2)n1`: the values for the solubility kinetic at 0.5 h in data set [1] and in data set [2] were 50 to 100 µg/mL (≈ 227 to 454 µM) and greater than 100 µg/mL, respectively.

Regarding `CCCCSc1nncc(-c2cnnc(SCCCC)n2)n1`, the solubility kinetic at 0.5 h in data set [1] and in data set [2] was less than 1.6 µg/mL each time.

For `COCCSc1nncc(-c2cnnc(SCCOC)n2)n1`, the solubility kinetic at 0.5 h in data set [1] and in data set [2] was 12.5 to 25 µg/mL (≈ 36.7 to 73.4 µM) in each case.

Consider `CSc1nncc(-c2cnnc(SC3CCCC3)n2)n1`, for which the solubility kinetic at 0.5 h in data set [1] and in data set [2] was 6.3 to 12.5 µg/mL (≈ 20.6 to 40.8 µM) each time.

Consider `OCCCSc1nncc(-c2cnnc(SCCCO)n2)n1`, for which the solubility kinetic at 0.5 h fell in the range of 60 to 100 µg/mL (≈ 176 to 294 µM) in data set [1] and 25 to 50 µg/mL (≈ 73.4 to 147 µM) in data set [2].

As to `CSc1nncc(-c2cnnc(SCCCO)n2)n1`, the solubility kinetic at 0.5 h in data set [1] and in data set [2] was 50 to 100 µg/mL (≈ 169 to 337 µM) throughout.

Consider `CC(C)CSc1nncc(-c2cnnc(SCC(C)C)n2)n1`, for which the solubility kinetic at 0.5 h in data set [1] and in data set [2] was 1.6 to 3.1 µg/mL (≈ 4.75 to 9.21 µM) each time.

The record behind these values is ChEMBL document CHEMBL4480402, “3,3'-Disubstituted 5,5'-Bi(1,2,4-triazine) Derivatives with Potent in Vitro and in Vivo Antimalarial Activity” (J Med Chem, 2019).
